What was measured:
[1] = tested on: systemic C3 activation (classical pathway); conditions: serum concentration threshold for inhibition of systemic C3 activation; cited from earlier work
[2] = type: in vivo, human; conditions: intravitreal
Summary of the method: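 Serum levels pooled from 4 clinical studies in adults with GA or nAMD, after single intravitreal 4, 10 or 20 mg or 15 mg monthly or every other month. LLOQ 0.10 μg/mL; BLQ samples (>20%) handled by M3 method. Vitreous dose compartment, first-order absorption into one serum compartment, first-order elimination; stepwise covariates (forward α=0.05, backward α=0.001); half-lives are median empirical Bayes estimates.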

[3] = tested on: systemic C3 activation (alternative pathway); conditions: serum concentration threshold for inhibition of systemic C3 activation; cited from earlier work
[4] = median empirical Bayes estimated

pegcetacoplan
EC50, classical pathway [1]: 5.90 µg/mL
VC/F, Transformed Estimate ([2]; apparent volume of the central serum compartment, 261 patients with GA or nAMD): 1.83 L
half-life based on the slowest rate process [2]: approximately 2 weeks
absorption half-life (vitreous-to-serum) [2, 4]: 314 h
elimination half-life (serum) [2, 4]: 108 h
KA, Transformed Estimate ([2]; vitreous-to-serum absorption rate constant, 261 patients with GA or nAMD): 0.0528 day⁻¹
half-maximal effective concentration [EC50], alternative pathway [3]: 2.77 µg/mL
